23 compounds from ChEMBL document CHEMBL4000147, “Pyrrolo[2,3-b]pyridine derivatives as potent Bruton's tyrosine kinase inhibitors” (Bioorg Med Chem, 2015) can be followed below.

SMILES strings stand for the structures.

Series [1] can be described thus: Cmax in Sprague-Dawley rat at 4 mg/kg, po by LC/MS/MS analysis. On the set-up: dose 4 mg/kg, route oral. As to conditions: in vivo. It is filed as ADME, organism-based. Put shortly: (§1)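 Three male SD rats (180–240 g) dosed orally, 4 mg/kg, dosing volume 5 mL/kg. Blood sampled at 2, 5, 15, 30 min and 1, 2, 4, 6, 8, 10, 24 h, centrifuged 4000 rpm 5 min at 4 °C. Plasma analysed after protein precipitation by LC/MS/MS in SRM mode with internal standard. Parameters from concentration–time data by noncompartmental analysis.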

A short description of series [2]: Tmax in Sprague-Dawley rat at 4 mg/kg, po by LC/MS/MS analysis. As to conditions: in vivo. The class given is ADME, organism-based. The method, boiled down: as §1
Series [3] can be described thus: AUClast in Sprague-Dawley rat at 4 mg/kg, po by LC/MS/MS analysis. On the set-up: dose 4 mg/kg, route oral, time 0 - last. As to conditions: in vivo. It is filed as ADME, organism-based. Put shortly:
as §1

The nature of series [4]: Clearance in Sprague-Dawley rat at 4 mg/kg, po by LC/MS/MS analysis. It is filed as ADME, organism-based. Particulars: in vivo. The method, boiled down:
as §1

Series [5] is described as follows: Half life in Sprague-Dawley rat at 4 mg/kg, po by LC/MS/MS analysis. It is filed as ADME, organism-based. Particulars: in vivo. Put shortly: as §1
For series [6], the target named is T1, Tyrosine-protein kinase BTK (Homo sapiens, UniProt Q06187). Put plainly: Inhibition of recombinant human His-tagged full length BTK expressed in baculovirus using biotin labeled peptide substrate after 1 hr by HRTF kinase/TR-FRET assay. In general terms: In TR-FRET formats the signal depends on donor and acceptor labels being close together.
T1 sequence (Q06187 whole entry): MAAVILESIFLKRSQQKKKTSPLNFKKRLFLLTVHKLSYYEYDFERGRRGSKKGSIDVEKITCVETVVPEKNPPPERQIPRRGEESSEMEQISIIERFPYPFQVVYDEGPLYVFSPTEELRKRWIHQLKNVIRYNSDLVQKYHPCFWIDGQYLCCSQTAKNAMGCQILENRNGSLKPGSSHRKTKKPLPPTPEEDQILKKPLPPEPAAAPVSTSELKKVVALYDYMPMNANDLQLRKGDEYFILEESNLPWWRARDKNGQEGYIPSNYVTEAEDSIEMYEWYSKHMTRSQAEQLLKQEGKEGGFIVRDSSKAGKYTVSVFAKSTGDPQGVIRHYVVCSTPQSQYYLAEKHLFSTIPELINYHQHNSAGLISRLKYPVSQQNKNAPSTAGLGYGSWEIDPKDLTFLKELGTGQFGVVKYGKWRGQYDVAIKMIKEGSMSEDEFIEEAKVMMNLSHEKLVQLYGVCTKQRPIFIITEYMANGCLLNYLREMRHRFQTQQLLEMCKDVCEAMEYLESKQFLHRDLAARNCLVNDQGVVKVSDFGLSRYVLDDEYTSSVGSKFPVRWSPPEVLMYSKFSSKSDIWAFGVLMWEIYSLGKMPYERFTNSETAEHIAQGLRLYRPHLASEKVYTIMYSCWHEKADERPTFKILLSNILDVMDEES
For series [7], the target named is T1, Tyrosine-protein kinase BTK. Kind of series: Inhibition of BTK in human Ramos cells assessed as inhibition of anti human IgM-induced calcium influx preincubated for 20 mins in dark followed by anti human IgM induction for 8 mins by FLIPR assay. The class given is cell-based.

As to `CN1CCN(c2ccc(Nc3cc(-c4cccc(-n5ccc6cc(C7CC7)cc(F)c6c5=O)c4CO)cn(C)c3=O)nc2)CC1`, the Cmax (usually the maximum level reached in the sampled fluid or tissue) in series [1] worked out at 134 ng/mL. For the same compound, in series [2], the Tmax (as a rule, the time at which the peak concentration occurs) amounted to 4 h. Moreover, the AUC(0-t) (in general, exposure summed from dosing to a finite time, without extrapolation to infinity) in series [3] is 1050 ng·h/mL. In addition, the CL/F (in general, clearance divided by bioavailability, as obtained after extravascular dosing) in series [4] is 53.3 mL/min/kg. For the same compound, the half-life (as a rule, the time needed for the level to fall by half in the phase considered) in series [5] was 4.4 h.
Turning to `CN(C)C(=O)N1CC=C(c2cc3c(-c4cccc(-n5ccc6cc(C7CC7)cc(F)c6c5=O)c4CO)ncnc3[nH]2)CC1`, the concentration in series [1] peaked (Cmax) at 422 ng/mL. In addition, the time to peak (Tmax) in series [2] is 0.8 h. The area under the curve AUC(0-t) in series [3] amounted to 1790 ng·h/mL. In series [4], this compound had a CL/F of 43.3 mL/min/kg. The compound further showed a half-life in series [5] of 5.4 h.
In the case of `COc1ccc(-c2cc3c(-c4cccc(-n5ccc6cc(C7CC7)cc(F)c6c5=O)c4CO)ccnc3[nH]2)cn1`, the IC50 (usually the concentration that gives 50% inhibition) amounted to 68.3 nM in series [6] and 196 nM in series [7].
With `O=C(c1ccc(-c2cc3c(-c4cccc(-n5ccc6cc(C7CC7)cc(F)c6c5=O)c4CO)ccnc3[nH]2)cc1)N1CCCCC1`, the results for the IC50 in series [6] and in series [7] were 38 nM and 52 nM, respectively.
With `Nc1cccc(-c2cc3c(-c4cccc(-n5ccc6cc(C7CC7)cc(F)c6c5=O)c4CO)ccnc3[nH]2)c1`, the values for the 50% inhibitory concentration (IC50) in series [6] and in series [7] were 110 nM and 2410 nM, respectively.
Regarding `CC(=O)c1ccc(-c2cc3c(-c4cccc(-n5ccc6cc(C7CC7)cc(F)c6c5=O)c4CO)ccnc3[nH]2)cc1`, the IC50 was 21.3 nM in series [6] and 32 nM in series [7].
Take `O=C(N1CC=C(c2cc3c(-c4cccc(-n5ccc6cc(C7CC7)cc(F)c6c5=O)c4CO)ccnc3[nH]2)CC1)N1CCOCC1`: the IC50 worked out at 7.3 nM in series [6] and 42 nM in series [7].
On to `O=c1c2c(F)cc(C3CC3)cc2ccn1-c1cccc(-c2ccnc3[nH]c(C4=CCN(C5COC5)CC4)cc23)c1CO`, for which the figures for the IC50 in series [6] and in series [7] were 31.4 nM and 3 nM, respectively.
For the compound `O=c1c2c(F)cc(C3CC3)cc2ccn1-c1cccc(-c2ccnc3[nH]c(-c4ccc(O)cc4)cc23)c1CO`, the IC50 turned out to be 39.8 nM in series [6] and 110 nM in series [7].
As to `Cn1ccc(-c2cc3c(-c4cccc(-n5ccc6cc(C7CC7)cc(F)c6c5=O)c4CO)ccnc3[nH]2)n1`, the results for the half-maximal inhibitory concentration (IC50) in series [6] and in series [7] were 20.6 nM and 9.5 nM, respectively.
On the same counts, the results for `CN(C)S(=O)(=O)N1CC=C(c2cc3c(-c4cccc(-n5ccc6cc(C7CC7)cc(F)c6c5=O)c4CO)ccnc3[nH]2)CC1` are 9.7 nM and 27 nM.
In the case of `O=c1c2c(F)cc(C3CC3)cc2ccn1-c1cccc(-c2ccnc3[nH]c(-c4ccc(CN5CCOCC5)cc4)cc23)c1CO`, the IC50 in series [6] was determined as 18.1 nM; in series [7], 69 nM.
With `CC(=O)N1CC=C(c2cc3c(-c4cccc(-n5ccc6cc(C7CC7)cc(F)c6c5=O)c4CO)ccnc3[nH]2)CC1`, the IC50 in series [6] was 6.7 nM; in series [7], 12 nM.
For `CN(C)C(=O)N1CC=C(c2cc3c(-c4cccc(-n5ccc6cc(C7CC7)cc(F)c6c5=O)c4CO)cccc3[nH]2)CC1`, the IC50 in series [6] and in series [7] was over 5000 nM throughout.
For `CC(=O)c1cc(-c2cc3c(-c4cccc(-n5ccc6cc(C7CC7)cc(F)c6c5=O)c4CO)ccnc3[nH]2)cs1`, the IC50 in series [6] turned out to be 78.1 nM; in series [7], 69 nM.
Consider `COc1ccc(-c2cc3c(-c4cccc(-n5ccc6cc(C7CC7)cc(F)c6c5=O)c4CO)ccnc3[nH]2)cc1`, for which the values for the IC50 in series [6] and in series [7] were 27.3 nM and 56.3 nM, respectively.
For `CN(C)C(=O)c1ccc(-c2cc3c(-c4cccc(-n5ccc6cc(C7CC7)cc(F)c6c5=O)c4CO)ccnc3[nH]2)cc1`, in that order: 12.1 nM and 94.2 nM.
On to `CN(C)C(=O)N1CC=C(c2cc3c(-c4cccc(-n5ccc6cc(C7CC7)cc(F)c6c5=O)c4CO)ccnc3[nH]2)CC1`, for which the IC50 is 6 nM in series [6] and 14 nM in series [7]. This compound also gave a Cmax in series [1] of 739 ng/mL. Further, the Tmax in series [2] came out at 1.9 h. Also, the AUC(0-t) in series [3] was 3420 ng·h/mL. Besides, in series [4], the CL/F is 20 mL/min/kg. The compound further showed a half-life in series [5] of 8.9 h.
Consider `CN(C)C(=O)c1ccc(-c2nc3c(-c4cccc(-n5ccc6cc(C7CC7)cc(F)c6c5=O)c4CO)ccnc3[nH]2)cc1`, for which the values for the IC50 in series [6] and in series [7] were 33.3 nM and 92.7 nM, respectively.
In the case of `O=c1c2c(F)cc(C3CC3)cc2ccn1-c1cccc(-c2ccnc3[nH]c(C4=CCNCC4)cc23)c1CO`, the IC50 in series [6] worked out at 28.3 nM; in series [7], 3 nM.
Turning to `CS(=O)(=O)N1CC=C(c2cc3c(-c4cccc(-n5ccc6cc(C7CC7)cc(F)c6c5=O)c4CO)ccnc3[nH]2)CC1`, the values for the IC50 in series [6] and in series [7] were 7.1 nM and 410 nM, respectively.
For `O=C(C1CC1)N1CC=C(c2cc3c(-c4cccc(-n5ccc6cc(C7CC7)cc(F)c6c5=O)c4CO)ccnc3[nH]2)CC1`, the half-inhibitory concentration (IC50) stood at 10.4 nM in series [6] and 16 nM in series [7].
Take `Cc1cc2c(-c3cccc(-n4ccc5cc(C6CC6)cc(F)c5c4=O)c3CO)ccnc2[nH]1`: the figures for the IC50 in series [6] and in series [7] were 395 nM and 213 nM, respectively.
